Measurements from ChEMBL document CHEMBL1149909, “Aurocitrin and related polyketide metabolites from the wood-decay fungus Hypocrea sp. BCC 14122” (J Nat Prod, 2008).

Columns and labels:
Plasmodium falciparum = assay: Antimalarial activity against multidrug-resistant Plasmodium falciparum K1 by microculture radioisotope technique; type: functional, organism-based
NCI-H187 = assay: Cytotoxicity against human NCI-H187 cells by colorimetric method; type: functional, cell-based
In short: (§1)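 Colorimetric cytotoxicity read-out on four cell lines: KB (oral human epidermoid carcinoma), BC (human breast cancer), NCI-H187 (human small cell lung cancer) and Vero (African green monkey kidney […]). A reference compound was run alongside.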

KB = assay: Cytotoxicity against human KB cells by colorimetric method; type: functional, cell-based; in short: as §1
[1] = Cytotoxicity against human BC cells by colorimetric method; type: functional, cell-based; in short: as §1
Vero = assay: Cytotoxicity against african green monkey Vero cells by colorimetric method; type: cell-based; conditions: Chlorocebus sabaeus; in short: as §1

## C[C@H]1[C@@H](O)O[C@@H]2O[C@@]3(C)CC[C@H]4[C@H](C)CC[C@@H]1[C@@]24OO3 [ARTENIMOL]
Plasmodium falciparum
  IC50: 4.5 nM

## Cc1c2ccncc2c(C)c2c1[nH]c1ccccc12 [ELLIPTECINE]
NCI-H187
  IC50: 2000 nM
KB
  IC50: 2200 nM
[1]
  IC50: 1200 nM
Vero
  IC50: 2100 nM
